According to PubChem BioAssay AID1027 (Sanford-Burnham Center for Chemical Genomics, 2008):
The whole screen tested about 200,000 compounds, of which fewer than 10 were called active. A selection follows. A number with no mark means an inactive call.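 Rule for the calls: active = luciferase activation factor, scaled between plate controls, of at least 2 with compound at 10 µM; inactive = the rest.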

What follows are molecules tested against Luciferin 4-monooxygenase (Photinus pyralis) (UniProt P08659) (assay: FLuc activators, initial screening, artefact control for FLuc-dependent activation tests, biochemical, ATPlite luminescence (AID 1027)). Conditions: ATPlite luciferase biochemical, 10 min, at 10 µM, active compounds read high, 0 = ATP-free wells, 1 = DMSO control.
Luciferin 4-monooxygenase (Photinus pyralis), sequence (P08659 whole entry, looked up): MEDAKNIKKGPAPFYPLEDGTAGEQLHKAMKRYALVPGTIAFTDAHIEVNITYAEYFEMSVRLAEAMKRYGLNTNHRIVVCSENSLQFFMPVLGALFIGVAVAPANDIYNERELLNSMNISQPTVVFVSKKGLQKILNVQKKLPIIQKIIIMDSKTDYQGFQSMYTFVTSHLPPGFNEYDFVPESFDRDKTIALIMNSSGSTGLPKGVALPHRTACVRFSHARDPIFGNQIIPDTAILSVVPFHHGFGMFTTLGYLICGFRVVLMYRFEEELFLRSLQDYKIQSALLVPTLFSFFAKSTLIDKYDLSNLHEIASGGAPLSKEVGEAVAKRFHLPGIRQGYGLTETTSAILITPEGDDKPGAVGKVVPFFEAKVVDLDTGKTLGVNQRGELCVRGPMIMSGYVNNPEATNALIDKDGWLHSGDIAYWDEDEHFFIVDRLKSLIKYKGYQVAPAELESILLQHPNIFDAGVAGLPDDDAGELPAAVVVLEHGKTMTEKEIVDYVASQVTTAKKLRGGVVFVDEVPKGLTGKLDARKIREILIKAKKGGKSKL
Outline: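 Assay system: Luciferase/luciferin detection reagent, cell-free biochemical luciferase assay / Read-out: luciferase activation / Benchmarks: No-ATP low control, compound-free enzyme-plus-ATP high control / Medium: PBS buffer for ATP / Detection: luminescence measurement of luciferase light output / Schedule: 10 min at ambient temperature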
With `Cc1cc(OC(=O)c2ccccc2Cl)ccc1N1C(=O)CCC1=O` the activation factor was 0.3. With `Cc1ccc(S(=O)(=O)N2CCN(CC(=O)N/N=C/c3ccc(Br)s3)CC2)cc1` the activation factor was 1.1. In the case of `O=C(c1ccc(S(=O)(=O)c2ccccc2)cc1)N1CCCCCC1`, the activation factor is reported as 1. Molecule `O=C1N/C(=C/c2cccs2)C(=O)N1Cc1ccc(F)cc1` has an activation factor of 1. With `CC1=CC=CN2C1=NC(=O)CC2(C)C(=O)N(CC(=O)NC1CCCC1)c1ccccc1C` (stereo not given) the activation factor was 1.1. In the case of `Cc1cc(C)n(CCNC(=O)CC2C(=O)NCCN2Cc2ccc(C)o2)n1` (stereo not given), the activation factor is reported as 1. With `O=C(NNC(=S)NCCCN1CCOCC1)c1ccncc1` the activation factor was 1.1. `COc1cc(/C=C/C(=O)N2c3ccccc3Sc3ccc(C(F)(F)F)cc32)cc(OC)c1OC` gave an activation factor of 1. Work on `CC(=O)Nc1ccc(NC(=S)NC(=O)c2ccc([N+](=O)[O-])c(C)c2)cc1` yielded an activation factor of 0.9. `O=C(COC(=O)C1CCN(S(=O)(=O)c2ccc3c(c2)OCCO3)CC1)Nc1ccccc1OC(F)F` gave an activation factor of 1. Molecule `CCc1ccc(OCC(=O)OCC(=O)c2c(N)n(C)c(=O)n(C)c2=O)cc1` has an activation factor of 1.1. In the case of `O=C(c1ccc(-c2ccccc2)cc1)C1CCCN(C(=O)c2cncs2)C1` (stereo not given), the activation factor is reported as 1.1. With `O=C(CSC1CC(=O)N(CCc2ccccc2)C1=O)Nc1ccc(Cl)cc1` (stereo not given) the activation factor was 1. `CC(=O)Nc1ccc(Nc2nc3c(S(=O)(=O)c4ccc(C)c(C)c4)nnn3c3ccccc23)cc1` showed an activation factor of 1. `COc1cccc(CNC(=O)Cc2csc(Nc3nc(=S)[nH]c4ccccc34)n2)c1` showed an activation factor of 1.1. Molecule `CCn1c(-c2ccncc2)n[nH]c1=S` has an activation factor of 1. `O=C(COC(=O)c1cccc(Br)c1)Nc1cccc2c1C(=O)c1ccccc1C2=O` gave an activation factor of 1. In the case of `O=c1[nH]n2c(-c3ccccc3)nc(O)c2c2ccccc12`, the activation factor is reported as 1. With `N/C(Cc1ccc([N+](=O)[O-])cc1)=N\OC(=O)C1CCCCC1` the activation factor was 1. In the case of `Cc1c(-c2cccc(Cl)c2)nc2ccccc2c1C(=O)OCC(=O)N(C)C1CCS(=O)(=O)C1` (stereo not given), the activation factor is reported as 1. Molecule `COCCCNCCOCCOc1ccc(Cl)cc1Br` has an activation factor of 1. For `CC(=O)Nc1ccc(SCC(=O)Nc2ccccc2Oc2ccccc2)cc1`, the activation factor was 1. `Cc1cc(Oc2ccc(Cl)cc2)nc(SCC(=O)c2ccccc2)n1` showed an activation factor of 1. With `C/C(=N\Nc1ccc([N+](=O)[O-])cc1)c1ccc(-n2nncc2C(C)(C)C)cc1` the activation factor was 1. In the case of `Cc1cccc(C)c1NC(=O)CNC(=O)Cc1ccc(Br)cc1`, the activation factor is reported as 1.1. Molecule `Cc1ccc(C(=O)C(=S)N2CCOCC2)cc1` has an activation factor of 1.1. For `Cc1ccc(N(CCC(=O)O)S(=O)(=O)c2cccc(C(F)(F)F)c2)cc1`, the activation factor was 1. `Cc1ccc(NN=Nc2nc3c([nH]2)c(=O)n(C)c(=O)n3C)cc1` was tested, and the activation factor was 1. `O=C(N/N=C/c1ccc(Cl)cc1)c1nc2ccc([N+](=O)[O-])cc2c(=O)[nH]1` was tested, and the activation factor was 1. With `CC(=O)Nc1ccc(NC(=O)CSc2nnc(COc3ccccc3C)n2CC2CCCO2)cc1` (stereo not given) the activation factor was 1. Molecule `Fc1cc(Br)ccc1NC(=S)Nc1cccnc1` has an activation factor of 1.1. Work on `O=c1cc(CN2CCN(S(=O)(=O)/C=C/c3ccccc3)CC2)c2ccc(O)cc2o1` yielded an activation factor of 1. With `CC1(C)CN(c2ccc(-c3ccnc4ncnn34)cc2)C1=O` the activation factor was 1. `CN(C)CCOc1ccc(Cl)cc1C(C)(C)C` gave an activation factor of 1.1. `CCNC(=S)N1CCN(c2ncccn2)CC1` gave an activation factor of 1. Work on `CCc1nnc(NS(=O)(=O)c2ccc(NC(=S)NC(=O)/C=C/c3cccs3)cc2)s1` yielded an activation factor of 1. With `COC(=O)C[n+]1cccc2ccccc21` the activation factor was 1. `Cc1cccc(N2CCN(C(=O)c3cccc(S(=O)(=O)N4CCc5ccccc5C4)c3)CC2C)c1` (stereo not given) was tested, and the activation factor was 1.1. With `CC(=O)NC(Cc1ccc(F)c(F)c1)C(=O)NC1CCN(C(=O)c2ccc(C)cc2)CC1` (stereo not given) the activation factor was 1.1. For `CCCCN(CC)C(=O)c1ccccc1Oc1ccccc1`, the activation factor was 1. `Cc1ccccc1C1CC(c2cccs2)=NN1S(C)(=O)=O` (stereo not given) was tested, and the activation factor was 1.1. In the case of `CCn1nc(C)cc1C(=O)N1CCCC(C(=O)c2cccc(OC)c2)C1` (stereo not given), the activation factor is reported as 0.9. Molecule `C=C(C)c1cccc(C(C)(C)NC(=O)NCCN(CC)CC)c1` has an activation factor of 1. Work on `Clc1ccc(-c2csc(-c3ccncc3)n2)cc1` yielded an activation factor of 0.9. With `COCCNC(=S)Nc1cc(S(=O)(=O)N2CCOCC2)ccc1N1CCCCC1` the activation factor was 1. With `CC(C)OCCCNC(=O)c1ccc(C2SCC(=O)N2Cc2ccco2)cc1` (stereo not given) the activation factor was 1. In the case of `COc1cccc(-n2c(=S)[nH]c3c(oc4ccccc43)c2=O)c1`, the activation factor is reported as 1. For `CCc1cc(CNC(=O)CC2C(=O)NCCN2CC2CCCCC2)on1` (stereo not given), the activation factor was 1.1. For `CCCCOC(=O)c1ccc(NC(c2ccc(C)cc2)P(=O)(OC)OC)cc1` (stereo not given), the activation factor was 1. `CC1=C(C(=O)Nc2cc(C)ccn2)C(c2cnn(C)c2)C2=C(CC(c3ccccc3)CC2=O)N1` (stereo not given) showed an activation factor of 1.1. For `COc1cc(NC(=O)CSc2nnc3ccc(-c4ccncc4)nn23)cc(OC)c1`, the activation factor was 1. For `COc1ccc(CN2CCNC(=O)C2CC(=O)N(C)Cc2ccccn2)cc1OC` (stereo not given), the activation factor was 1. In the case of `Cc1cc(C(=O)N/N=C\C(Br)=C\c2ccccc2)c(C)o1`, the activation factor is reported as 0.8. With `O=C(Cn1nnc2ccccc2c1=O)NCc1ccc(Cl)cc1` the activation factor was 1. `O=C1CCCN1CCCNC(=S)Nc1ccc(F)c(Cl)c1` gave an activation factor of 1. `Cc1c(CN2CCCC(C(=O)c3cccc(Cl)c3)C2)c(=O)n(-c2ccccc2)n1C` (stereo not given) showed an activation factor of 1. `Cc1ccc(-c2csc(NC(=O)Cn3[nH]c(=O)c4ccccc4c3=O)n2)cc1` showed an activation factor of 1. With `CC[n+]1c(C)n(-c2ccccc2)c2ccc(NC(C)=O)cc21` the activation factor was 1. In the case of `O=S(=O)(c1ccccc1)c1nc(-c2ccccc2F)oc1NCc1cccnc1`, the activation factor is reported as 1.1. `C/C(=N\NC(=S)NCc1ccccc1)c1ccc(Cl)cc1` was tested, and the activation factor was 1. Work on `CCCc1cc(-c2nc(-c3ccc(C)cc3)cs2)ccn1` yielded an activation factor of 1. In the case of `CSCC[C@H](NC(=O)OC(C)(C)C)C(=O)N/N=C/c1cc2ccc(C)cc2nc1Cl`, the activation factor is reported as 1.1. For `CCOC(=O)c1[nH]c2c(c1-c1ccccc1)C(=O)CC(c1ccc(Cl)cc1)C2` (stereo not given), the activation factor was 1. `Cc1ccc(-n2ncc3c(=O)n(-c4ccc(C)c(C)c4)c(-c4ccco4)nc32)cc1` showed an activation factor of 1. `COc1cc(NC(=O)COC(=O)CSc2ccc3ccccc3c2)c(C)cc1[N+](=O)[O-]` showed an activation factor of 1.1. Work on `CNC(=O)c1[nH]cnc1C(=O)N[C@@H](CC(C)C)C(=O)OCc1ccccc1` yielded an activation factor of 1.1. For `CCN(CCCNC(=O)CCn1c(=O)[nH]c2ccsc2c1=O)c1ccccc1`, the activation factor was 1. Work on `CCc1ccc(C2C(C#N)=C(N)N(N(C)C)C3=C2C(=O)CCC3)s1` (stereo not given) yielded an activation factor of 1. With `O=C(CCCNS(=O)(=O)c1cccc2nsnc12)NCCN1CCN(c2ccccc2F)CC1` the activation factor was 1.1. `Cc1ccc(NC(=O)CSc2nc(CSc3ccc(C)cc3)cc(=O)[nH]2)cc1` showed an activation factor of 0.9. In the case of `Cc1cccc(N2CCN(C(=O)c3cnn4c(C(F)F)cc(-c5ccccc5)nc34)CC2)c1C`, the activation factor is reported as 1. `Cc1ccc(NC(=O)CN2CCCCC2)c2c1CC(C)(C)O2` was tested, and the activation factor was 1. With `CC[C@H](C)[C@@H](C(=O)N1CCNCC1)n1cc([C@@H](N)Cc2ccc(O)cc2)nn1` the activation factor was 1.1. Molecule `CCN(CC)CCNc1nc(-c2ccc(OC(F)F)cc2)c(C)s1` has an activation factor of 1. With `CNC(=O)/C(C#N)=C/c1c(F)cccc1Cl` the activation factor was 1. With `Clc1ccc(-c2cc(C3CCNCC3)[nH]n2)c(Cl)c1` the activation factor was 1. Work on `COc1ccc(C2=NN(c3nc4ccccc4s3)C(=O)C2)cc1` yielded an activation factor of 0.4. `CCO[C@H]1OC(C(=O)N2CCCCCCC2)=C[C@@H](c2ccc(C(F)(F)F)cc2)[C@@H]1CCCO` was tested, and the activation factor was 1.1. In the case of `Cc1nn(Cc2ccc(F)cc2)c(C)c1NC(=O)c1cccnc1Cl`, the activation factor is reported as 1.1. `O=C(CCN1C(=O)c2ccccc2C1=O)C1=NN[C@@H]2C(=O)N(c3ccc(F)cc3)C(=O)[C@H]12` was tested, and the activation factor was 1. In the case of `CCOc1ccc(-c2ccc(SCC(=O)N3CCOCC3)nn2)cc1`, the activation factor is reported as 0.2. `Cc1scc(C(=O)NNC(=S)NCC(C)C)c1C` showed an activation factor of 1. `CCCn1nc(C(=O)N2CCCc3ccccc32)c2ccccc2c1=O` gave an activation factor of 1.1. Molecule `Cc1ccc2cc(CCNC(=O)c3ccc4c(c3)OCO4)c(=O)[nH]c2c1` has an activation factor of 1.1. In the case of `COc1ccc2oc(=O)c(C(=O)NCc3ccccn3)cc2c1`, the activation factor is reported as 0.9. Work on `Cc1ccc2c(c1)C1CN(C)CCC1N2C(=O)c1ccccc1NS(=O)(=O)c1ccc(F)cc1C` (stereo not given) yielded an activation factor of 1.1. With `CCOc1ccc(CCNC(=O)C2=C(C)C(=O)OC23CCC(C)CC3)cc1OCC` (stereo not given) the activation factor was 1.1. For `COc1ccc(NS(=O)(=O)c2ccc(O)c(C(=O)OCC(=O)NC3CCCCC3)c2)cc1`, the activation factor was 1.1. `Cc1cccc(N=Nc2c(O)[nH]c3ccc(F)cc23)c1` showed an activation factor of 0.9. `NC1=NC(=O)C(Cc2cccc(Cl)c2)S1` (stereo not given) was tested, and the activation factor was 1. `CN(C)c1ccnc(Nc2ccc(F)cc2)c1C#N` gave an activation factor of 1. `COc1ccc(NC(=O)N2CCCC(c3nc(-c4ccc(F)cc4)no3)C2)cc1` (stereo not given) gave an activation factor of 1. Molecule `CN1CCN(c2ccc(NC(=O)c3ccc4c(c3)[nH]c(=O)n4Cc3ccc(F)cc3)cc2)CC1` has an activation factor of 1. `COc1ccc(NC(=O)CN2C(=O)C(c3ccccc3)=NC23CCCCCC3)cc1OC` showed an activation factor of 1. Molecule `CC(NC(=O)COC(=O)c1ccc(Cl)cc1O)c1ccc(F)cc1` (stereo not given) has an activation factor of 1.
